ChEMBL document CHEMBL1123944, “Tertiary 3- and 4-haloalkylamine analogues of oxotremorine as prodrugs of potent muscarinic agonists” (J Med Chem, 1988)

test system: not listed separately; assay: First order rate constant for cyclization of the compound; assay type: ADME; conditions: not given
How it was run: (§1)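 Haloalkylamine (1.5–2 mM) in 50 mM sodium phosphate buffer, pH 7.4, at 37 °C. Released halide measured by argentometric titration. Data fitted by nonlinear regression to θ = 1 − e^(−k1·t), giving the apparent first-order constant k1. Means ± SE of three determinations.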

| SMILES | K1 |
| --- | --- |
| CN(CC#CCN1CCCC1=O)CCCl | 0.019 min⁻¹ |
| CN(CC#CCN1CCCC1=O)CCCCl | 0.0016 min⁻¹ |
| CN(CC#CCN1CCCC1=O)CCCI | 0.0491 min⁻¹ |
| CN(CC#CCN1CCCC1=O)CCCCCl | > 2 min⁻¹ |
| CC1CCC(=O)N1CC#CCN(C)CCCBr (stereo not given) | 0.0555 min⁻¹ |
| CN(CC#CCN1CCCC1=O)CCCBr | 0.061 min⁻¹ |
| CN(CC#CCN1CCCC1=O)CCBr | 0.85 min⁻¹ |

test system: not listed separately; assay: Half life was measured; assay type: ADME; conditions: not given; how it was run: as §1

| SMILES | half-life |
| --- | --- |
| CN(CC#CCN1CCCC1=O)CCCl | 36.5 min |
| CN(CC#CCN1CCCC1=O)CCCCl | 436 min |
| CN(CC#CCN1CCCC1=O)CCCI | 14.1 min |
| CN(CC#CCN1CCCC1=O)CCCCCl | < 0.4 min |
| CC1CCC(=O)N1CC#CCN(C)CCCBr (stereo not given) | 12.5 min |
| CN(CC#CCN1CCCC1=O)CCCBr | 11.4 min |
| CN(CC#CCN1CCCC1=O)CCBr | 0.8 min |

species: Cavia porcellus; assay: Muscarinic activity in isolated guinea pig ileum; assay type: functional; conditions: not given
How it was run: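 Guinea pig ileum in Tyrode solution (pH 7.4, 37 °C) containing 0.3 mM hexamethonium. Isotonic contractions recorded at 1 g tension. Cumulative concentration-response curves used stepwise 2.15-fold increments, with oxotremorine as reference. Parent compounds were dissolved in ice-cold water. Cyclized forms were pre-incubated in 50 mM phosphate buffer pH 7.4 at 37 °C for 30 h, 2 h or 1 min depending on the compound. EC50 given as mean ± SE over n preparations.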

| SMILES | EC50 |
| --- | --- |
| CN(CC#CCN1CCCC1=O)CCCCl | 120 nM |
| C[N+](C)(C)CCOC(N)=O.[Cl-] [CARBACHOL] | 120 nM |
| C[N+]1(CC#CCN2CCCC2=O)CCCC1 | 401 nM |
| CN(CC#CCN1CCCC1=O)CCCI | 136 nM |
| O=C1CCCN1CC#CCN1CCCC1 [OXOTREMORINE] | 44 nM |
| CN(CC#CCN1CCCC1=O)CCCCCl | 538 nM |
| CC1CCC(=O)N1CC#CCN(C)CCCBr (stereo not given) | 1140 nM |
| CN(CC#CCN1CCCC1=O)CCCBr | 114 nM |

species: Mus musculus; assay: Analgesic activity was measured by tail flick assay; assay type: functional; conditions: not given
How it was run: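 Male Swiss-Webster mice (24–30 g); drug in ice-cold saline (kept on ice ≤1 h), given ip after control reaction times were taken. Tail-flick reaction times recorded 10 min post-dose; responders were animals whose reaction time was at least twice control. Dose estimated by the up-and-down method.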

| SMILES | ED50 |
| --- | --- |
| CN(CC#CCN1CCCC1=O)CCCCl | 33.3 µmol/kg |
| CN(CC#CCN1CCCC1=O)CCCI | 7.7 µmol/kg |
| O=C1CCCN1CC#CCN1CCCC1 [OXOTREMORINE] | 0.1 µmol/kg |
| CN(CC#CCN1CCCC1=O)CCCCCl | 10.3 µmol/kg |
| CC1CCC(=O)N1CC#CCN(C)CCCBr (stereo not given) | 111 µmol/kg |
| CN(CC#CCN1CCCC1=O)CCCBr | 3.2 µmol/kg |

test system: Mus musculus; assay: Muscarinic activity tested by measuring salivation in mice after ip administration; assay type: functional; conditions: not given
How it was run: (§2)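 Male Swiss-Webster mice (24–30 g); compounds in ice-cold saline, used within 1 h, given ip or iv via tail vein. Salivation was scored by touching the mouth to absorbent paper at intervals over the first 10 min. Threshold dose estimated by the up-and-down method; mean ± SE.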

| SMILES | ED50 |
| --- | --- |
| CN(CC#CCN1CCCC1=O)CCCCl | 29.3 µmol/kg |
| CN(CC#CCN1CCCC1=O)CCCI | 10.4 µmol/kg |
| O=C1CCCN1CC#CCN1CCCC1 [OXOTREMORINE] | 0.29 µmol/kg |
| CN(CC#CCN1CCCC1=O)CCCCCl | 4.2 µmol/kg |
| CC1CCC(=O)N1CC#CCN(C)CCCBr (stereo not given) | 80.8 µmol/kg |
| CN(CC#CCN1CCCC1=O)CCCBr | 6 µmol/kg |

test system: Mus musculus; assay: Muscarinic activity tested by measuring salivation in mice after iv administration; assay type: functional; conditions: not given; how it was run: as §2

| SMILES | ED50 |
| --- | --- |
| CN(CC#CCN1CCCC1=O)CCCCl | 22.4 µmol/kg |
| CN(CC#CCN1CCCC1=O)CCCI | 4.5 µmol/kg |
| O=C1CCCN1CC#CCN1CCCC1 [OXOTREMORINE] | 0.19 µmol/kg |
| CN(CC#CCN1CCCC1=O)CCCCCl | 1.1 µmol/kg |
| CC1CCC(=O)N1CC#CCN(C)CCCBr (stereo not given) | 38 µmol/kg |
| CN(CC#CCN1CCCC1=O)CCCBr | 2.9 µmol/kg |

test system: Mus musculus; assay: Muscarinic activity tested by measuring tremor in mice after ip administration; assay type: functional; conditions: not given
How it was run: (§3)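 Male Swiss-Webster mice (24–30 g) dosed ip or iv via tail vein with compound in ice-cold saline (held on ice ≤1 h). Intermittent spontaneous (grade 2) tremor judged visually. Threshold dose estimated by the up-and-down method; mean ± SE.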

| SMILES | ED50 |
| --- | --- |
| CN(CC#CCN1CCCC1=O)CCCI | 29.7 µmol/kg |
| O=C1CCCN1CC#CCN1CCCC1 [OXOTREMORINE] | 0.59 µmol/kg |
| CN(CC#CCN1CCCC1=O)CCCBr | 15.6 µmol/kg |

test system: Mus musculus; assay: Muscarinic activity tested by measuring tremor in mice after iv administration; assay type: functional; conditions: not given; how it was run: as §3

| SMILES | ED50 |
| --- | --- |
| CN(CC#CCN1CCCC1=O)CCCI | 8.9 µmol/kg |
| O=C1CCCN1CC#CCN1CCCC1 [OXOTREMORINE] | 0.44 µmol/kg |
| CN(CC#CCN1CCCC1=O)CCCCCl | 3.6 µmol/kg |
| CN(CC#CCN1CCCC1=O)CCCBr | 6.3 µmol/kg |

test system: not listed separately; assay: Toxicity was measured after iv administration; assay type: organism-based; conditions: mouse, in vivo
How it was run: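 Male Swiss-Webster mice (24–30 g) dosed iv with compound in ice-cold saline. LD50 estimated by the up-and-down method, with mortality counted at 1 h; mean ± SE.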

| SMILES | LD50 |
| --- | --- |
| CN(CC#CCN1CCCC1=O)CCCCl | 245 µmol/kg |
| CN(CC#CCN1CCCC1=O)CCCI | > 125 µmol/kg |
| CN(CC#CCN1CCCC1=O)CCCCCl | 8 µmol/kg |
| CC1CCC(=O)N1CC#CCN(C)CCCBr (stereo not given) | > 250 µmol/kg |
| CN(CC#CCN1CCCC1=O)CCCBr | 46.7 µmol/kg |

test system: not listed separately; assay: (§4) The equipotent molar ratio relative to oxotremorine (EPMR); assay type: functional; conditions: not given
How it was run: (§5)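 Ileum EC50 taken as a ratio to the oxotremorine EC50 in guinea pig ileum contracting in Tyrode (pH 7.4, 37 °C, 0.3 mM hexamethonium). Curves were cumulative with 2.15-fold steps. Compounds were tested as parents in ice-cold water or after pre-cyclization in pH 7.4 phosphate buffer at 37 °C. Mean ± SE.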

| SMILES | Ratio |
| --- | --- |
| CN(CC#CCN1CCCC1=O)CCCI | 2.95 |
| CN(CC#CCN1CCCC1=O)CCCCCl | 10.2 |
| CC1CCC(=O)N1CC#CCN(C)CCCBr (stereo not given) | 23.7 |
| CN(CC#CCN1CCCC1=O)CCCBr | 2.49 |

test system: not listed separately; assay: as §4; assay type: ADME; conditions: not given; how it was run: as §5

| SMILES | Ratio |
| --- | --- |
| CN(CC#CCN1CCCC1=O)CCCCl | 2.78 |
| C[N+](C)(C)CCOC(N)=O.[Cl-] [CARBACHOL] | 2.6 |
| C[N+]1(CC#CCN2CCCC2=O)CCCC1 | 8.31 |
| O=C1CCCN1CC#CCN1CCCC1 [OXOTREMORINE] | 1 |
